The data set in a line: Toxicity liver stage against HepG2, at 10uM. Also on record: test concentration 10 uM, cell line HepG2-A16-CD81EGFP. Format: cell-based. The note with it: human, HepG2-A16-CD81EGFP cells; read-out: INHIBITION
The method in brief:
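Uninfected HepG2-A16-CD81EGFP cells, 3 × 10^3 per well, 1536-well, plated on prespotted compound at 10 μM final, parasite-free screening media added to match infected plates; puromycin 10 μM positive, DMSO 0.5% negative; run in parallel with 48 h PbLuc assay at 37 °C, 5% CO2; viability by CellTiter-Glo luminescence, normalized to controls.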
For `CCS(=O)(=O)N1CCOC2(CCCN(c3cnccn3)C2)C1` (stereo unspecified), the cytotoxicity at 10 µM amounted to 2.66%.

As for `Cc1cccc(-c2ccc(C(=O)N3CCSCC3)c(=O)[nH]2)c1`, the cytotoxicity at 10 µM came to 6.99%. `N#Cc1ccc(CN2CCCCC2Cn2cccn2)cc1` (stereo unspecified): the cytotoxicity at 10 µM is -8.96%. The figure for `Cc1cc(C(C)NC(=O)N2CCC(n3cncn3)CC2)c(C)s1` (stereo unspecified) is -15.9%.

As for `CCN(CC)C(=O)c1ccn(COc2cc(C)cc(C)c2)n1`, the cytotoxicity at 10 µM worked out at 13.9%. Consider `CCN(CC)C(=O)[C@@H]1C[C@@H](NC(=O)c2cccc(N(C)C)c2)CN1C`, for which the cytotoxicity at 10 µM was determined as 6.69%.

As to `O=C(NCc1c(F)cccc1Cl)c1cc(CN2CCCC(O)C2)on1` (stereo unspecified), the cytotoxicity at 10 µM was -44.9%. As to `Cc1ccc(-c2nnc(CCC(=O)NCc3cn(C)nc3C)o2)s1`, the cytotoxicity at 10 µM is -1.31%. As for `C[C@H](NC(=O)Cc1csc(-c2cccc(Cl)c2)n1)C(=O)O`, the cytotoxicity at 10 µM was found to be 1.25%. `CC(=O)NC1(C(=O)N(C)Cc2c(C)noc2C)CCCCC1`: the cytotoxicity at 10 µM was 14.4%. As for `Nc1nnc(CCCNC(=O)c2ccc(C3CCCNC3)cc2)s1` (stereo unspecified), the figure is -1.28%; as for `O=C(CN1CCCC(c2ccc(C(=O)O)cc2)C1)NC1CC1` (stereo unspecified), -9.87%. The figure for `Cc1ccccc1C(CC(=O)N1CCc2sccc2C1)NC(N)=O` (stereo unspecified) is 0.0773%; for `COc1ccc(-c2cc(C(=O)Nc3nc[nH]n3)[nH]n2)cc1` it is -12.1%; for `c1cnc(N2CCC3(COCc4cnc(N5CCOCC5)nc43)C2)nc1` (stereo unspecified) it is -1.72%.

As to `CCn1nccc1CNC(=O)C(C)n1cc2c(n1)c(C)nn2C` (stereo unspecified), the cytotoxicity at 10 µM amounted to 5.32%.

For `COc1ccccc1-c1ccc(NCc2cn3c(n2)SCC3)nn1`, the cytotoxicity at 10 µM is 8.62%. `OC(COc1ccc2c(c1)OCO2)CN1CC(n2cccn2)C1` (stereo unspecified): the cytotoxicity at 10 µM is -6.17%. For `Cc1nnc2n1CCN(Cc1nc(-c3ccoc3)no1)C2`, the cytotoxicity at 10 µM is -5.86%. On to `Cc1ncnc2c1CCN(C(=O)c1cccn1C)CC2`, for which the cytotoxicity at 10 µM was -75.1%.

Regarding `Cc1nc(CC(C)C)cc(C(=O)N2C[C@@H](CN(C)C)[C@@H](CO)C2)n1`, the cytotoxicity at 10 µM amounted to 0.868%. As to `OCCN1CCN(Cc2cc(Cl)cc3cccnc23)CC1`, the cytotoxicity at 10 µM is -8.12%.

Consider `CNc1ccnc(N(C)Cc2cc(-c3cccs3)n[nH]2)n1`, for which the cytotoxicity at 10 µM is -4.57%. Consider `CCn1c(N)nc2cc(C(=O)N3CCCOCC3)cnc21`, for which the cytotoxicity at 10 µM is -8.24%. For the compound `CCC(=O)N1CCC2(CC1)CC(CC(=O)N(C)C)c1ccc(F)cc12` (stereo unspecified), the cytotoxicity at 10 µM was -101%. With `Cc1cc(C)c(CNCC(O)c2ccc(F)c(F)c2)c(C)c1` (stereo unspecified), the cytotoxicity at 10 µM amounted to 6.59%. As to `CC(C)c1nc(CN2CCN(C(=O)CC3CCCCC3)CC2)no1`, the cytotoxicity at 10 µM was -0.95%. The figure for `Cn1cccc(NC(=O)NCCOCc2ccccc2)c1=O` is -37.8%; for `Cn1ccn2ncc(C(=O)NCc3cccnc3N3CCCC(O)C3)c12` (stereo unspecified) it is -8.01%; for `Cc1cc(C(=O)N[C@H](C)c2onc(-c3cccnc3)c2C(=O)O)c(C)o1` it is 1.47%. The figure for `Cc1cc(F)ccc1OC1(C(=O)O)CCN(Cc2ccncc2)CC1` is -8.31%; for `CCOC(=O)CCC(=O)N1CC(c2nc(Cc3ccccc3)no2)C1` it is -2.42%. The figure for `CCOc1ccc(CC(=O)N(CCC(=O)OC)CC2CCCO2)cc1` (stereo unspecified) is 5.04%; for `CN1CCOC(CNCc2nc(-c3ccoc3)no2)C1` (stereo unspecified) it is -5.27%; for `COC(=O)c1cccc(C2CNCCN2C(C)=O)c1` (stereo unspecified) it is 3.31%. Turning to `O=C(C1CC12CCC2)N1CCC(n2cc(-c3ccsc3)nn2)CC1` (stereo unspecified), the cytotoxicity at 10 µM amounted to 5.85%. On to `N#CC1(NC(=O)Cn2nnc(-c3cc4ccccc4o3)n2)CCCC1`, for which the cytotoxicity at 10 µM worked out at 0.696%.

`Cc1ccoc1C(=O)NC(CC(C)C)C(=O)N1CCC(CO)CC1` (stereo unspecified): the cytotoxicity at 10 µM was 0.794%. The figure for `O=C(Cn1ccc2cc(Br)ccc21)NC[C@@H]1CCCN2CCCC[C@H]12` is 14.5%; for `O=C1CCCN1Cc1nnc(SCc2ccc3c(c2)CCC3)o1` it is 2.03%. The figure for `Cc1ccc(CNC(=O)NC2CCCN(c3ncccn3)C2)n1C` (stereo unspecified) is 5.23%; for `Cc1ccc(-n2nnc(CC(=O)N3CCN(C4CC4)CC3)c2C)cc1` it is -8.06%; for `CCOC(=O)N1CCN(C(=O)c2sc(-c3ccccc3F)nc2C)CC1` it is 20%. Consider `O=C(Cc1ccccc1Cl)Nc1cc(N2CCCC2)ncn1`, for which the cytotoxicity at 10 µM was -2.46%. For `CCC(=O)N1CCN(C(=O)Cn2cccn2)CC1`, the cytotoxicity at 10 µM is 0.661%. The figure for `Cc1ccc(CN2CC3(CCN(C(=O)Cc4ccc(Cl)cc4)C3)C2)o1` is 6.11%.

In the case of `O=C(CN1CCCCC1Cn1cncn1)Nc1ccncc1` (stereo unspecified), the cytotoxicity at 10 µM was determined as 11.2%. As to `CN1CCOC(CNC(=O)Cc2coc(-c3ccccc3)n2)C1` (stereo unspecified), the cytotoxicity at 10 µM is -25.1%.

In the case of `CC1=N[C@@]2(CC[C@@H]3CN(C(=O)NCc4ccccc4C)C[C@@H]32)C(=O)N1`, the cytotoxicity at 10 µM is -74.9%. The figure for `CN1CCCN(C[C@@H]2CN(C(=O)CCC3CCCC3)C[C@@H]2CO)CC1` is -20.6%; for `COc1ccccc1CC(=O)N1CCCC(CNS(C)(=O)=O)C1` (stereo unspecified) it is 0.691%.

Turning to `CN1CCN(Cc2nc3ccccc3[nH]2)[C@H]2CS(=O)(=O)C[C@H]21`, the cytotoxicity at 10 µM turned out to be 20.5%. The figure for `Cc1nn(C)c(C)c1C1COCCN1C(=O)CC(C)(C)C` (stereo unspecified) is -5.07%; for `N#Cc1ccc(F)c(CNC(=O)NC(CO)Cc2ccccc2)c1` (stereo unspecified) it is 1.98%; for `COc1ccc(C2CCCCCN2S(=O)(=O)N(C)C)cc1` (stereo unspecified) it is -9.87%. On to `CNC(=O)CN1CCOCC12CCN(C(=O)c1ccc(C)cc1)CC2`, for which the cytotoxicity at 10 µM was -87.6%. As for `Cc1c(C(=O)N2CCC(C(O)c3ccc(Cl)cc3)CC2)cnn1C` (stereo unspecified), the figure is -0.916%; as for `CC(C)(CO)NCc1ccc(OCc2ccc3c(c2)OCCO3)cc1`, 4.12%. On to `COc1ccccc1CN(Cc1cccnc1)CC1CCCO1` (stereo unspecified), for which the cytotoxicity at 10 µM came to 1.03%. As for `Cc1ccc(NC(=O)NCC(c2cnn(C)c2)N(C)C)c(C)c1` (stereo unspecified), the figure is -0.538%.

On to `Cc1nc(N)cc(C2CCN2CCC(N)=O)n1` (stereo unspecified), for which the cytotoxicity at 10 µM is -1.21%. `O=C(NCCNc1cccnc1)C(c1cccnc1)N1CCCC1` (stereo unspecified): the cytotoxicity at 10 µM stood at 4.11%. Regarding `CCC[C@H]1CN(S(C)(=O)=O)C[C@@H]1NC(=O)Cc1ccc(OC)cc1`, the cytotoxicity at 10 µM is 1.85%. The figure for `CN1CCCN(C(=O)c2nc3c(o2)CN(S(C)(=O)=O)C3)CC1` is -117%. `Cc1ccc([C@@H]2CN(C(=O)c3ccon3)C[C@H]2NC(=O)C2CC2)cc1`: the cytotoxicity at 10 µM stood at 1.08%.

Regarding `Cc1nc(C2CCCN2CC(=O)NCCc2ccc(Cl)cc2)no1` (stereo unspecified), the cytotoxicity at 10 µM was 8.52%. As for `COc1ccc(Cc2noc(C3=NN(C)C(=O)CC3)n2)cc1OC`, the cytotoxicity at 10 µM came to 13.3%.

For the compound `O=C(C1CCCOC1)N1CCCc2ccccc21` (stereo unspecified), the cytotoxicity at 10 µM came to 10.1%. Turning to `O=C(c1ccnn1-c1ccc2ccccn12)N1CCCC1`, the cytotoxicity at 10 µM is -102%.

`Cc1nc2c(c(=O)[nH]1)CCN(C(=O)c1[nH]nc3c1CC(C)CC3)C2` (stereo unspecified): the cytotoxicity at 10 µM worked out at 13.4%. Consider `CN(CCOc1ccc(F)cc1)S(=O)(=O)N1CCOCC1`, for which the cytotoxicity at 10 µM was found to be 7.71%.

The record behind these values is ChEMBL document CHEMBL4513216, “Probing the Open Global Health Chemical Diversity Library for Multistage-Active Starting Points for Next-Generation Antimalarials” (ACS Infect Dis, 2020).
